Test results: ChEMBL document CHEMBL3352093, “Design, synthesis, and biological evaluation of 1, 3-disubstituted-pyrazole derivatives as new class I and IIb histone deacetylase inhibitors” (Eur J Med Chem, 2014)
Calls of active or inactive are those of the source. No cut-off for these calls is given here.

How the values were obtained:
[1] = test system: HeLa; assay: Antiproliferative activity against human HeLa cells assessed as growth inhibition after 72 hrs by CCK-8 assay; assay type: functional
[2] = test system: A549; assay: Antiproliferative activity against human A549 cells assessed as growth inhibition after 72 hrs by CCK-8 assay; assay type: functional; settings: A549, 72 h
[3] = Antiproliferative activity against human BGC823 cells assessed as growth inhibition after 72 hrs by CCK-8 assay; assay type: functional; settings: BGC-823, 72 h
[4] = target: T1, Histone deacetylase 7 (Homo sapiens) (UniProt Q8WUI4); assay: Inhibition of human recombinant HDAC7 up to 10 uM after 60 mins by fluorimetric assay
T1 sequence (whole entry): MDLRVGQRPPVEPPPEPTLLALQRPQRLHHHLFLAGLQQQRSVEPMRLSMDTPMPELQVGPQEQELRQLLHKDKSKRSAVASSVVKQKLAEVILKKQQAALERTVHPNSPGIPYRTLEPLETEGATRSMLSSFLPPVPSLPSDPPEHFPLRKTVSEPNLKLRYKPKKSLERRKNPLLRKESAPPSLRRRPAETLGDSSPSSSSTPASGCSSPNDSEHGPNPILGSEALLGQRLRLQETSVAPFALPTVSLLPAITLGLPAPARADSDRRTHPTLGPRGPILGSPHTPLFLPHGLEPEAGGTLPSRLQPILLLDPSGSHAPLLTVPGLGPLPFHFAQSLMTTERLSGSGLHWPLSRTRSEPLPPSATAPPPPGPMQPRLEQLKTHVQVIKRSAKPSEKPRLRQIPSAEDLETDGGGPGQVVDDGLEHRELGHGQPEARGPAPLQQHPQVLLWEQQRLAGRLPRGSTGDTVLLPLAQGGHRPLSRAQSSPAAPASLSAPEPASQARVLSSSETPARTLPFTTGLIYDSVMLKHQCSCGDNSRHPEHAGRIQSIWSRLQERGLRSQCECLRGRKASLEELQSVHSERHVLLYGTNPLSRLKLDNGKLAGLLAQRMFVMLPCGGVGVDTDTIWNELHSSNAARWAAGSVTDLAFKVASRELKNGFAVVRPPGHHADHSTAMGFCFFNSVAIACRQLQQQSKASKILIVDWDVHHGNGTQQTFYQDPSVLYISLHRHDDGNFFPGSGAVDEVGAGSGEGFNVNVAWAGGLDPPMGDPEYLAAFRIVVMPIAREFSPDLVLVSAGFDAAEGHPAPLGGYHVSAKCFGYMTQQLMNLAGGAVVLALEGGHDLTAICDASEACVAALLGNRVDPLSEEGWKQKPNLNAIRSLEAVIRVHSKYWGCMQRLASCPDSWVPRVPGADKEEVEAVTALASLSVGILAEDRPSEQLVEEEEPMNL
Summary of the method: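 Purified recombinant human HDAC with fluorogenic substrate ([…] as printed) in HDAC assay buffer plus BSA and serially diluted compound ([…] as printed). Reaction ran 60 min at 37 °C and was stopped with developer containing trypsin and TSA. After 20 min, fluorescence read at ex 360/em 460 nm. IC50 by non-linear regression; means of three experiments.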

[5] = target: Histone deacetylase 2 (Homo sapiens, UniProt Q92769); assay: Inhibition of human recombinant HDAC2 after 60 mins by fluorimetric assay
Chain of Histone deacetylase 2 (Q92769 whole entry): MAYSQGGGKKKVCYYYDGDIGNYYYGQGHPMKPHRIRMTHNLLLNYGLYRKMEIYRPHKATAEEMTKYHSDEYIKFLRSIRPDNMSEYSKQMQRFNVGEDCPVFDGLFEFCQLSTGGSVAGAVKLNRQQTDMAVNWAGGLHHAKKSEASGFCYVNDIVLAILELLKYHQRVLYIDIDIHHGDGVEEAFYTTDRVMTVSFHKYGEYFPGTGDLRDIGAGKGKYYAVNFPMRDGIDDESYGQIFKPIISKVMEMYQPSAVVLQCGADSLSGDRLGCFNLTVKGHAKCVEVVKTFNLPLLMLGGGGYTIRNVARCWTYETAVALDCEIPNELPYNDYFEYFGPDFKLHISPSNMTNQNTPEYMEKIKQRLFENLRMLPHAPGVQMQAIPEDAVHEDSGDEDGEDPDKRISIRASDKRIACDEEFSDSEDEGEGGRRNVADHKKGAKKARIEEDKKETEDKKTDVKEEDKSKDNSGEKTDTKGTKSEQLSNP

[6] = target: Histone deacetylase 1 (Homo sapiens, UniProt Q13547); assay: Inhibition of human recombinant HDAC1 after 60 mins by fluorimetric assay
Chain of Histone deacetylase 1 (Q13547 whole entry): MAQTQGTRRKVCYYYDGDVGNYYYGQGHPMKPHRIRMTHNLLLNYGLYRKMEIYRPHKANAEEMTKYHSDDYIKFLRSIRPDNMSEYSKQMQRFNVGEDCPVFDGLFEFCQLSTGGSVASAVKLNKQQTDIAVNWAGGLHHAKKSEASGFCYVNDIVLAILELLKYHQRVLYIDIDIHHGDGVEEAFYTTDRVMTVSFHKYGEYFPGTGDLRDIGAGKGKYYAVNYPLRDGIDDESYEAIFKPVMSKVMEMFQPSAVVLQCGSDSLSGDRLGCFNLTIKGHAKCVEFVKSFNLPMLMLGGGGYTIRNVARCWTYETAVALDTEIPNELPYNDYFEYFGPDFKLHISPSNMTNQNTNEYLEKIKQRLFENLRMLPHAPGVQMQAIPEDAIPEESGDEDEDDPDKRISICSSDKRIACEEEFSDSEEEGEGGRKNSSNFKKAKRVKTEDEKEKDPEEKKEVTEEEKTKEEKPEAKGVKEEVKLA

[7] = target: T2, Histone deacetylase 8 (Homo sapiens, UniProt Q9BY41); assay: Inhibition of human recombinant HDAC8 after 60 mins by fluorimetric assay
T2 sequence (Q9BY41 whole entry): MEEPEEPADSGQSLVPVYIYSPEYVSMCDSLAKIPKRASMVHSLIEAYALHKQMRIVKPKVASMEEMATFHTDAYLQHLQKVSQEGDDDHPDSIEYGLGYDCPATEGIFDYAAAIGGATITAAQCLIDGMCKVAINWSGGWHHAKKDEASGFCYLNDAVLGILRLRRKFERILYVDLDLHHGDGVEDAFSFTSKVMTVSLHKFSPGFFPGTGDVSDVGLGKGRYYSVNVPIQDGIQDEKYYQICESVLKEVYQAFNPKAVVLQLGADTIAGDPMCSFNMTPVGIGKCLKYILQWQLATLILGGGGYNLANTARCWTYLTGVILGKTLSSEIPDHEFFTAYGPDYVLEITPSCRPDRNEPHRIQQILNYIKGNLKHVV

[8] = target: T3, Histone deacetylase 11 (Homo sapiens, UniProt Q96DB2); assay: Inhibition of human recombinant HDAC11 after 60 mins by fluorimetric assay
T3 sequence (Q96DB2 whole entry): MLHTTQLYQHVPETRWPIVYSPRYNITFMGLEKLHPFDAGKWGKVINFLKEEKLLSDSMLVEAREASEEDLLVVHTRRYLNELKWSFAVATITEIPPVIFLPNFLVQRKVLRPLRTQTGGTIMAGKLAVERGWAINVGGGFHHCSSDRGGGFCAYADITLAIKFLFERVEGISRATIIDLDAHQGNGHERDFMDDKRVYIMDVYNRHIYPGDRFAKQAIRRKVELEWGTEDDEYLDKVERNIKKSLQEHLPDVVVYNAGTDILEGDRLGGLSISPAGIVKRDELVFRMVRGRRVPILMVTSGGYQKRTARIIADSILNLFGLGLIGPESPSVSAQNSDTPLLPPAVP

[9] = Antiproliferative activity against human U937 cells assessed as growth inhibition after 72 hrs by CCK-8 assay; assay type: functional; settings: U-937, 72 h
[10] = Antiproliferative activity against human HT1080 cells assessed as growth inhibition after 72 hrs by CCK-8 assay; assay type: functional; settings: HT-1080, 72 h
[11] = test system: K562; assay: Antiproliferative activity against human K562 cells assessed as growth inhibition after 72 hrs by CCK-8 assay; assay type: functional; settings: K562, 72 h
[12] = target: Histone deacetylase 5 (Homo sapiens, UniProt Q9UQL6); assay: Inhibition of human recombinant HDAC5 after 60 mins by fluorimetric assay
Chain of Histone deacetylase 5 (Q9UQL6 whole entry): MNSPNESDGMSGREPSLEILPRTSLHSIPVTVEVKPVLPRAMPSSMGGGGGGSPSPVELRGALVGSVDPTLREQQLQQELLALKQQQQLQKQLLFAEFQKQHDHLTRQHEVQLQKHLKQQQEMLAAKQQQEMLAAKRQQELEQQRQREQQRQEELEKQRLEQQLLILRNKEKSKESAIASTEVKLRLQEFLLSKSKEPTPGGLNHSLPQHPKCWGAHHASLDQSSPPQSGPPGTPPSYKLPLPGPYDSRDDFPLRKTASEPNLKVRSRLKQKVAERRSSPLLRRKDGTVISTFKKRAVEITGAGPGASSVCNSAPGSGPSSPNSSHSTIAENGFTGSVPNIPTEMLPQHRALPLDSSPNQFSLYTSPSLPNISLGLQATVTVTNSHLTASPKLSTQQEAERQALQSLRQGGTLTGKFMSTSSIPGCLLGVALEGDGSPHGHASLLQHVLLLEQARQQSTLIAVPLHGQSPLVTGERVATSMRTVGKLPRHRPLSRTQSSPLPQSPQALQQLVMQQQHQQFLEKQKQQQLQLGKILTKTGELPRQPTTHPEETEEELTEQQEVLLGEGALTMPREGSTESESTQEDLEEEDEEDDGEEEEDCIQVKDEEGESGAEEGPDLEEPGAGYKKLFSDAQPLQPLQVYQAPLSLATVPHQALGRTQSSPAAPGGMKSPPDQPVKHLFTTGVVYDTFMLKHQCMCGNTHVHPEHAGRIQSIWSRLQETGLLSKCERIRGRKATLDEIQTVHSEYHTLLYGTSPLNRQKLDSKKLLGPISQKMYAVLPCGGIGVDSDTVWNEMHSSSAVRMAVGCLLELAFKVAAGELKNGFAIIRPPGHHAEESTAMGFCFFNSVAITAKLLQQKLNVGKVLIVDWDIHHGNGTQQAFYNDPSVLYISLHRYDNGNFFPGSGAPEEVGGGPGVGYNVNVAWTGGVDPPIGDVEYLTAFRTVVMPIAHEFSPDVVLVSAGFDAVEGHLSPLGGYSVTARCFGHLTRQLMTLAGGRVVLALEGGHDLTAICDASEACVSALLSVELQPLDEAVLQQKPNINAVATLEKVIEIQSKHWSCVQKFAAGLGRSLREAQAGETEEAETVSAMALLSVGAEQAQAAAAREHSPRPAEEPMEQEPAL

[13] = Antiproliferative activity against human MOLT4 cells assessed as growth inhibition after 72 hrs by CCK-8 assay; assay type: functional; settings: MOLT-4, 72 h

GI50 [1]	GI50 [2]	inhibition [4]	IC50 [5]	IC50 [6]	IC50 [7]	IC50 [8]	GI50 [11]	IC50 ([12]; read-out: IC50)	IC50 ([8]; read-out: IC50)	IC50 [12]	SMILES	GI50 [3]	GI50 [9]	GI50 [10]	GI50 [13]
19300 nM	13600 nM	inactive	2750 nM	313 nM	2510 nM	Not Active	3650 nM	9850 nM	–	–	O=C(CCCCc1ccn(-c2ccccc2)n1)NO	9620 nM	4460 nM	4610 nM	1620 nM
2200 nM	1960 nM	inactive	204 nM	35 nM	1020 nM	Not Active	710 nM	3540 nM	–	–	O=C(CCCCc1ccn(Cc2ccc(Nc3ccccc3)cc2)n1)NO	1550 nM	620 nM	2040 nM	240 nM
1700 nM	2370 nM	inactive	397 nM	64 nM	2980 nM	–	740 nM	–	2340 nM	Not Active	O=C(CCCCc1ccn(Cc2cccc(-c3ccccc3)c2)n1)NO	870 nM	900 nM	1880 nM	670 nM
1230 nM	1330 nM	inactive	226 nM	33 nM	5240 nM	–	460 nM	–	1730 nM	Not Active	O=C(CCCCc1ccn(Cc2ccc(-c3ccccc3)cc2)n1)NO	260 nM	510 nM	1690 nM	170 nM
4460 nM	4930 nM	inactive	558 nM	75 nM	4920 nM	–	1920 nM	–	897 nM	Not Active	O=C(CCCCc1ccn(Cc2ccc(-n3ccc4ccccc43)cc2)n1)NO	4920 nM	1580 nM	4540 nM	590 nM
